Several values for one entry are separate records, joined by “and”; a condition that tells them apart may be missing. Equal values may be shown once. Activity calls are given as the source filed them. The rule behind the calls is not given here. Some results are limits rather than exact numbers.

We go through 43 compounds from ChEMBL document CHEMBL1140091, “2-aminothienopyridazines as novel adenosine A1 receptor allosteric modulators and antagonists” (J Med Chem, 2008).

The target in test [1] is T1, Adenosine receptor A1 (Homo sapiens) (UniProt P30542).
T1 sequence (whole entry): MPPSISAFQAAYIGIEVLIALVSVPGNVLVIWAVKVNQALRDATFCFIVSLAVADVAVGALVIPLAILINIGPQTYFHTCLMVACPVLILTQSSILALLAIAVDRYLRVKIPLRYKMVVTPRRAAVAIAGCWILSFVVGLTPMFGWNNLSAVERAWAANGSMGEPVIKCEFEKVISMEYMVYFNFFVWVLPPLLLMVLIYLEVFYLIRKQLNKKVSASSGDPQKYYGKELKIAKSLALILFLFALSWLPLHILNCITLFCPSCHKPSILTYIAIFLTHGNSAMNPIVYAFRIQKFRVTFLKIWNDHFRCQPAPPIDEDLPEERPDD
The experiment in a line: Modulation of human adenosine A1 receptor expressed in CHO-K1 cells assessed as stabilization of [125I]ABA-receptor-G protein ternary complex at 50 uM by dissociation kinetic assay. The class given is cell-based. In outline:
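CHO-K1 membranes with human A1AR (10 µg) equilibrated 90 min at room temperature with 0.5 nM [125I]-ABA in 10 mM HEPES pH 7.2, 0.5 mM MgCl2, 1 U/mL ADA. Modulator (0.1-50 µM final) added for 30 min. Dissociation started with 100 µM BW-1433 plus 25 µM GTPγS for 10 min, then filtration and counting. K-score = 100×(B−Bo)/(Beq−Bo); n = 3. EC50 from variable-slope sigmoidal fit.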

Test [2] concerns the target T2, Adenosine receptor A1 (Homo sapiens, UniProt P30542).
T2 sequence (P30542 whole entry): T1 sequence (whole entry)
The test can be described thus: Modulation of human adenosine A1 receptor expressed in CHO-K1 cells assessed as allosteric effect on [125I]ABA dissociation. The class given is cell-based.

For test [3], the target named is T1, Adenosine receptor A1 (Homo sapiens). The test can be described thus: Displacement of [3H]CPX from human adenosine A1 receptor expressed in CHO-K1 cells at 50 uM. The class given is cell-based. An outline of the steps:
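Incubated with 2 nM [3H]CPX and 50 µM modulator (final) for 90 min at room temperature. Nonspecific binding defined with 100 µM NECA. Filtration and scintillation counting; triplicate, given as % inhibition versus control.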

Test [4] concerns the target T2, Adenosine receptor A1. The experiment in a line: (§1) Antagonist activity at human adenosine A1 receptor expressed in FlpIn-CHO cells assessed as inhibition of R-PIA-mediated ERK1/2 phosphorylation. The class given is functional, cell-based. The note with it: read-out: pA2 (converted).
Test [5] has as its target T1, Adenosine receptor A1 (Homo sapiens). Described as §1. The class given is functional, cell-based.
The target in test [6] is T2, Adenosine receptor A1. The experiment in a line: Antagonist activity at human adenosine A1 receptor expressed in CHO-K1 cells assessed as reduction of [3H]CCPA specific equilibrium binding. The class given is cell-based.
The target of test [7] is T1, Adenosine receptor A1 (Homo sapiens). The test can be described thus: Inverse agonist activity at human adenosine A1 receptor assessed as reduction of inhibition of R-PIA-mediated [35S]GTPgammaS binding to G protein. In kind it is functional. In outline:
(§2)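 Membranes (15 µg) from CHO FlpIn cells stably expressing human A1AR. Preincubated 60 min at 30 °C in 10 mM HEPES, 100 mM NaCl, 10 mM MgCl2, pH 7.4, with 10 µM GDP, R-PIA (0.01 nM - 1 µM) ± increasing modulator concentrations. [35S]GTPγS (100 pM) then added for another 30 min at 30 °C. Filtration and scintillation counting; three experiments in duplicate.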

Test [8] concerns the target T2, Adenosine receptor A1. The experiment in a line: Antagonist activity at human adenosine A1 receptor assessed as inhibition of R-PIA-mediated [35S]GTPgammaS binding to G protein. The following applies: read-out: pA2 (converted). In kind it is functional. An outline of the steps:
as §2

Take `Nc1ccccc1C(=O)NC1CCCCNC1=O` (stereo not drawn): in test [1], the Activity was below 5%.
`Nc1nccnc1C(=O)N/N=C/c1ccc(Cl)cc1`: the Activity in test [1] was below 5%.
For `Nc1ccccc1C(=O)N/N=C/c1ccc2c(c1)OCO2`, the Activity in test [1] was below 5%.
On to `Nc1ccccc1C(=O)NNc1ccccc1Cl`, for which, in test [1], the Activity was below 5%.
For the compound `NNC(=O)c1nccnc1N`, the Activity in test [1] was below 5%.
For `CCOC(=O)c1nn(-c2ccccc2)c(=O)c2c(N)scc12`, in test [2], the concentration for a half-maximal effect (EC50) was found to be 13.6 µM. The Activity in test [1] was 60.4%. Also, the inhibition in test [3] is 22.8%. In addition, the Kb in test [4] was 0.0158 µM.
Turning to `NC(=O)c1nnn(Cc2ccc(Cl)cc2)c1N`, the Activity in test [1] is below 5%.
As to `CCOC(=O)c1nn(-c2ccc(OC)cc2)c(=O)c2c(N)scc12`, in test [2], the EC50 is 4.3 µM. The Activity in test [1] is 68.6%. In addition, the inhibition in test [3] was determined as 92.5%. Besides, the Kb in test [4] was 0.2 µM.
Turning to `Cc1nn(-c2ccccc2)c2nc(N)c(C(N)=O)cc12`, the Activity in test [1] was below 5%.
As to `NC(=O)c1nnc2ccccc2c1N`, the Activity in test [1] was below 5%.
As for `CCOC(=O)c1nn(-c2cccc(C(F)(F)F)c2)c(=O)c2c(N)scc12`, the concentration for a half-maximal effect (EC50) in test [2] turned out to be 2.7 µM. The Activity in test [1] came to 66.1%. This compound yielded an inhibition in test [3] of 32%. In test [5], the result was inactive.
Consider `Nc1[nH]nc2[nH]c(-c3ccccc3)cc(=O)c12`, for which the Activity in test [1] is below 5%.
Turning to `CCOC(=O)c1nn(-c2ccc([N+](=O)[O-])cc2)c(=O)c2c(N)scc12`, in test [2], the half-maximal effective concentration (EC50) was 13 µM. In addition, the Activity in test [1] came out at 19.6%. The compound further had an inhibition in test [3] of 73.4%. The outcome in test [5] was inactive.
Regarding `CCOC(=O)c1c(N)sc2c1-c1ccccc1C2`, the Activity in test [1] was below 5%.
As to `COc1ccc(-n2nc(C(=O)OC(C)(C)C)c3csc(N)c3c2=O)cc1`, the Activity in test [1] is 5%.
Still for that read-out and setting: the value for `Nc1nccnc1C(=O)N/N=C/c1ccc(C(F)(F)F)cc1` was below 5%.
For `CCOC(=O)c1nn(-c2ccc(OC(C)=O)cc2)c(=O)c2c(N)scc12`, the EC50 in test [2] came to 2.5 µM. In addition, the Activity in test [1] was 66.6%. In test [3], the inhibition turned out to be 48.9%. Also, the Kb in test [4] is 0.0398 µM.
On to `CCOC(=O)c1cnc(SCC(=O)c2cc(Cl)c(Cl)s2)nc1N`, for which the Activity in test [1] is 11%.
As to `Nc1cc(Cl)ccc1C(=O)N1CCSCC1`, in test [1], the Activity worked out at 6%.
As for `NC(=O)c1cc(Cl)c(Cl)cc1C(N)=O`, the Activity in test [1] is below 5%.
Take `CCOC(=O)c1nn(-c2ccc(I)cc2)c(=O)c2c(N)scc12`: the EC50 in test [2] amounted to 7.1 µM. The Activity in test [1] was 65.4%. In test [3], this compound had an inhibition of 100%. For the same compound, in test [4], the Kb is 0.0794 µM.
For `NC(=O)c1ncccc1C(=O)O`, the Activity in test [1] was below 5%.
Take `CCOC(=O)c1nn(-c2cccc(Cl)c2)c(=O)c2c(N)scc12`: the EC50 in test [2] stood at 5.7 µM. Further, the Activity in test [1] is 69.2%; in test [7], “Dose-dependent effect”. Besides, the Ki in test [6] is 0.00575 µM. Moreover, the Kb in test [8] is 0.00794 µM; in test [4] it was 0.002 µM. For the same compound, the inhibition in test [3] was 100%.
Turning to `Nc1scc2c(C(=O)O)nn(-c3ccccc3)c(=O)c12`, the EC50 in test [2] was determined as 9.8 µM.
`COc1cccc(-c2cc3c(c(N)c2C#N)c(=O)oc2ccccc23)c1`: in test [1], the Activity is below 5%.
Take `CCOC(=O)c1nn(-c2ccc(OS(=O)(=O)C(F)(F)F)cc2)c(=O)c2c(N)scc12`: in test [2], the EC50 was found to be 4.9 µM. Further, the Activity in test [1] worked out at 68.5%. For the same compound, the inhibition in test [3] worked out at 21.5%. Further, the outcome in test [5] was inactive.
Take `COc1ccc(-n2nc(C(=O)O)c3csc(N)c3c2=O)cc1`: the EC50 in test [2] worked out at 2.6 µM. Also, in test [1], the Activity was 55.8%. In test [3], the inhibition came out at 29.5%. Moreover, in test [5], the outcome was inactive.
For the compound `Nc1c2c(=O)cc(-c3ccccc3)[nH]c2nn1-c1ccccc1`, the Activity in test [1] was below 5%.
Consider `Nc1ccc(Cl)cc1C(=O)NCc1ccccn1`, for which the Activity in test [1] was below 5%.
For the compound `CCOC(=O)c1c(C)nsc1N`, the Activity in test [1] is below 5%.
With `Cc1sc(N)c(C(=O)c2cccs2)c1C`, in test [2], the EC50 was 11.2 µM. Also, the Activity in test [1] was 33.2%. In test [3], this compound registered an inhibition of 50.3%. The outcome in test [5] was inactive.
Turning to `Cc1c(C(=O)Nc2ccccc2)sc(N)c1C(N)=O`, the 50% effective concentration (EC50) in test [2] is 3.95 µM. Moreover, the Activity in test [1] was 80.3% and 80%. Also, in test [3], the inhibition stood at 32.3%. For the same compound, the result in test [5] was inactive.
For `Nc1nccnc1C(=O)N/N=C/c1ccco1`, the Activity in test [1] was below 5%.
For the compound `CCOC(=O)c1nn(-c2ccc(O)cc2)c(=O)c2c(N)scc12`, the EC50 in test [2] is 7.1 µM. Also, in test [1], the Activity turned out to be 75.9%. Moreover, the inhibition in test [3] is 65.8%. Moreover, the Kb in test [4] is 0.0398 µM.
With `Nc1ccc(Cl)cc1C(=O)NCc1ccncc1`, the Activity in test [1] is below 5%.
`CCOC(=O)c1nn(-c2ccc(C(F)(F)F)cc2)c(=O)c2c(N)scc12`: the EC50 in test [2] was found to be 8.4 µM. For the same compound, the Activity in test [1] was determined as 81%. Further, the inhibition in test [3] worked out at 77.2%. In test [5], the outcome was inactive.
Turning to `CCOC(=O)c1cn[nH]c1N`, the Activity in test [1] is below 5%.
The same measure, in the same setting: the value for `NC(=O)c1nnn(Cc2ccc(F)cc2)c1N` was below 5%; that for `CSc1nc(C(N)=O)c(N)s1` was below 5%.
For the compound `Nc1nccnc1C(=O)NNS(=O)(=O)c1ccc(Cl)cc1`, the Activity in test [1] is below 5%.
As to `CCOC(=O)c1nn(-c2ccc(C(C)(C)C)cc2)c(=O)c2c(N)scc12`, the EC50 in test [2] came out at 9.75 µM. The Activity in test [1] stood at 59%. The compound also had an inhibition in test [3] of 23%. Further, the outcome in test [5] was inactive.
As for `CCOC(=O)c1cnn(C)c1N`, the Activity in test [1] was below 5%.
Take `Cc1nc2ccccc2c(C(=O)O)c1N`: the Activity in test [1] was below 5%.
